We go through 43 compounds from ChEMBL document CHEMBL1135676, “Comparative molecular field analysis of substrates for an aryl sulfotransferase based on catalytic mechanism and protein homology modeling” (J Med Chem, 2002).

Molecules are shown by their SMILES.

For this data set, the target named is Sulfotransferase 1A1 (Rattus norvegicus, UniProt P17988). Kind of data set: Ratio of kcat/Km determined for catalytic efficiency in sulfonation against AST IV. The procedure, abridged: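 Recombinant rat hepatic AST IV, expressed in E. coli and purified. Each reaction held 1.0 μg enzyme, 0.2 mM PAPS, 8.3 mM 2-mercaptoethanol, varying substrate and 0.25 M potassium phosphate at pH 7.0. Mixtures were preincubated 2 min at 37 °C, started with enzyme, run 10 min at 37 °C and stopped with methanol. Substrate-dependent PAP formation was read by HPLC and corrected with substrate-free controls. kcat is in min⁻¹ and apparent Km in M.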
Sulfotransferase 1A1, sequence (P17988 whole entry): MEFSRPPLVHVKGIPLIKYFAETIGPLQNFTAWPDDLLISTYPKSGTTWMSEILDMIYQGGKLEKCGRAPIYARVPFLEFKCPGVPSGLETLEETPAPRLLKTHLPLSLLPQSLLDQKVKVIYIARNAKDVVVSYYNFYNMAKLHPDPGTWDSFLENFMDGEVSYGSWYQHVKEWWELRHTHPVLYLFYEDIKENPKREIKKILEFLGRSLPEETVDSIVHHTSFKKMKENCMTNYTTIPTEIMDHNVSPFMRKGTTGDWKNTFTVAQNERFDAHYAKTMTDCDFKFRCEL

With `CCc1ccc(O)cc1`, the Ratio is 1390. Regarding `OCc1cccc2ccccc12`, the Ratio is 29.4. Take `CCCCC[C@H](O)c1ccccc1`: the Ratio is on record as 10.2.

For the compound `CCCCCCCc1ccc(O)cc1`, the Ratio was 73.4. Under `Oc1ccc(C23C[C@H]4C[C@@H](C2)C[C@@H](C3)C4)cc1` stands 1600; under `CN(O)c1ccccc1`, 24.2.

In the case of `OCc1ccc2ccccc2c1`, the Ratio is recorded as 101. Take `ONc1ccc(Cl)cc1`: the Ratio is listed as 45.6. Under `CCCCCCCc1ccc(CO)cc1` stands 11. Under `CCCCCCc1ccc(CO)cc1` stands 109; under `O=[N+]([O-])c1ccc(O)c(Cl)c1`, 190; under `CCCC[C@H](O)c1ccccc1`, 103. `C[C@@H](O)c1ccccc1`: the Ratio was 0.4. Under `CCCCc1ccc(O)cc1` stands 2230; under `CCCCCc1ccc(O)cc1`, 784.

Turning to `O=C(CBr)Nc1ccc(O)cc1`, the Ratio was found to be 146. `CCN(O)c1ccccc1`: the Ratio is 14.2. For `CCCCCC[C@H](O)c1ccccc1`, the Ratio is recorded as 8.8. Under `CCCc1ccc(CO)cc1` stands 151; under `CCCCCc1ccc(CO)cc1`, 185. Consider `CCCCc1ccc(CO)cc1`, for which the Ratio is 147. Turning to `CN[C@H](C)[C@H](O)c1ccccc1`, the Ratio worked out at 0.1. In the case of `ONc1ccccc1`, the Ratio turned out to be 6.3. In the case of `CC[C@H](O)c1ccccc1`, the Ratio is 1.4. Regarding `C[C@H](O)c1ccccc1`, the Ratio amounted to 4.6. Consider `CCCc1ccc(O)cc1`, for which the Ratio came to 2410. Under `CN[C@@H](C)C(O)c1ccccc1` (stereo partly drawn) stands 0.1.

As for `CC(C)[C@H](O)c1ccccc1`, the Ratio stood at 0.2. For `OC1CCCc2ccccc21` (stereo not drawn), the Ratio turned out to be 32.4. Take `CCCN(O)c1ccccc1`: the Ratio is recorded as 20.8. Regarding `CCC[C@H](O)c1ccccc1`, the Ratio is 0.8. Consider `OCc1ccoc1`, for which the Ratio is reported as 0.4. As to `Oc1ccc(-c2ccccc2)cc1`, the Ratio is given as 79.1. As for `Cc1ccc(CO)cc1`, the Ratio worked out at 28.7. For the compound `CCCCCCCCCc1ccc(O)cc1` [4-NONYLPHENOL], the Ratio was 28.3. Consider `CC(=O)Nc1ccc(O)cc1` [ACETAMINOPHEN], for which the Ratio was determined as 66.7. Turning to `OCc1ccccc1` [BENZYL ALCOHOL], the Ratio is on record as 20.7. With `Oc1ccc2ccccc2c1` [BETANAPHTHOL], the Ratio is listed as 4790. As to `OCc1c[nH]c2ccccc12` [INDOLE-3-CARBINOL], the Ratio is 38.9. As to `O=[N+]([O-])c1ccc(CO)cc1` [PARANITROBENZYL ALCOHOL], the Ratio came out at 3.5. Regarding `Oc1ccccc1` [PHENOL], the Ratio is recorded as 625. With `COC(=O)[C@@H](N)Cc1ccc(O)cc1` [TYROSINE METHYL ESTER], the Ratio was 3. Consider `Cc1ccc(O)cc1` [p-CRESOL], for which the Ratio amounted to 1080.
